We go through 38 variants from the RNAGym collection of RNA variant scans (doi:10.1126/science.aae0568).

This sample holds only a part of the variants without activity.

The labels stand for the following.
B1: tRNA (parent)
chain: GUUCCGUUGGCGUAAUGGUAACGCGUCUCCCUCCUAAGGAGAAGACUGCGGGUUCGAGUCCCGUACGGAACG

In the series the parent is B1. Kind of series: yeast fitness relative to wild type (ratio to wild type); higher = fitter; tRNA-Arg(CCU), competitive growth, 37 C, YPD. The essentials: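 Start and end populations of a pooled competition were compared by 100-nucleotide paired-end sequencing of gene amplicons. The Saccharomyces cerevisiae strains carried tRNA-Arg(CCU) gene variants at the native genomic locus, synthesised with a 3% per-site mutation rate at 69 sites, and competed in YPD at 37°C for 24 hours in six parallel replicates. Darwinian fitness relative to wild type was based on the change in genotype frequencies. Genotypes required ≥ 100 starting reads, and estimates < 0.5 were set to 0.5.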
Consider GUUCCGUUGGCGAAAUGCUCACGUGUCUCUCUCCUAAGGCGAAGACUGCGGGUUCGAGUCCCGUACGCAACG [U13A G18C A20C C24U C30U A40C G68C], for which the yeast fitness is no more than 0.5.

With GUUCCGUUGGCGUAAUGGUAACGCGUCUCCCUCCUAAGGAGAAGACUGAGCGUUCGAGACCCGUACGGAACG [C49A G51C U59A], the yeast fitness is no more than 0.5.

Regarding GUUCCGUUGGCGUAAUGGUAACGCGUGUCCCUCCUAAGGAGAAGCCUGCGGGUUCGACUCCCGUACGGAACG [C27G A45C G58C], the yeast fitness amounted to 0.644.

Turning to GUUCCGAUGGCGUAAUGGUAACGCGUCUCCUUCCUAAGGAGAAGACUGCGGGUUCGAGUCCCGUACGGAACG [U7A C31U], the yeast fitness was 0.683.

For GUUCCGUUGGCGUAAUGGUUACGCGUCUAACUCCUAAGGAGAAGACUGCGGGGUCGAGUCCGGUACGGAACG [A20U C29A C30A U53G C62G], the yeast fitness was no more than 0.5.

Regarding GUUCGGUUGGCGUAAUGGUAACGCGUCUCCCUCCUAAGGAGAAGAGUGCGGGUUCGAGUCCCGUACGGAACG [C5G C46G], the yeast fitness came out at 0.751.

Regarding GUUCCGUUGGCGUAAUGAUAUCGCGUCUCCCUCCUAAGGAGAAGACUGAGGGUUCGAGUGCCGUACGGAUCG [G18A A21U C49A C60G A70U], the yeast fitness was no more than 0.5.

For the variant GUUCCGAUGGCGUAAUGGUAACGCGUCUCCCUCCUAAGGAGAAGACGGCGGGUUCGAGUCCCGUACGGAACG [U7A U47G], the yeast fitness turned out to be 0.557.

For the variant GUUACGUUGGCGUAAUGGUAACGCGUCUCCCUCCUAAGGAGAAGACUGCGGGUUCUAGUCCCGUACGGAACG [C4A G56U], the yeast fitness stood at 0.786.

Turning to GUUUCGUUGGCGUAAUGGUAACGCGUCUCCCUCCUAAGGAGAAGACUGCGGGUUCGAGUCCCGUGCGGAACG [C4U A65G], the yeast fitness was 0.877.

Turning to GUCCCGUUGGCGUGAUGGUAACGCGUCUCGCUCCUAAGGAGACGACUGCGGGUUCGAGUCCCGUACGGAACG [U3C A14G C30G A43C], the yeast fitness is no more than 0.5.

Regarding GUUACGUUGGCGUAGUGGUAACGCGUUUCCCUCCUAAGGAGAAGACUGCGGGUUCGAGUCCCGUACGGAACG [C4A A15G C27U], the yeast fitness amounted to 0.664.

As for GUUCCGUUGGCGUACUGGUAACGCGUCUCCCUCCUAAGGAGAAGACAGCGGGUUCGAGUCCCGUCCGGAACG [A15C U47A A65C], the yeast fitness came out at 0.561.

Regarding GUUCCGUUGGCGUAAUGGCAACGCCUCUCCCUCCUAAGGAGAAGACUGCGCGUUCGAGUUCCGUACGGUACG [U19C G25C G51C C60U A69U], the yeast fitness was no more than 0.5.

As to GUUGCGUUGGCGUAAUCGUAAAGCGUGUCCCUUCUAAGGAGAAGACUGGGGGUUCGAGUCCCGUACGGAACG [C4G G17C C22A C27G C33U C49G], the yeast fitness is no more than 0.5.

GUUGCGUUGGCGUAAUGGUAGCGCGUCUCCCACCUAAGGAGAAGACUGCGGGUUCGAGUCCCGUACGGAACG [C4G A21G U32A]: the yeast fitness worked out at 0.672.

With GUUCUCUUGGCGUAAUGGUAUCGCGUCUCCCUCCCAAGAAGAAGACUGCGGGUUCGAGUCCCGUACGGAACG [C5U G6C A21U U35C G39A], the yeast fitness was no more than 0.5.

Take GUUCCGUUGGCGUAAUGGUAACGAGUCUCCCUCCUAAGGAGCAGACUGCGGGUUCGAGUCCCGUACCGAUCG [C24A A42C G67C A70U]: the yeast fitness is no more than 0.5.

Take GUUCCGUUGGCGUAUUGCUAGCGCGUCUCCCUCCUAAGGAGAAGACUGCGGGUUCGAGACGCGUACGGAACG [A15U G18C A21G U59A C61G]: the yeast fitness was no more than 0.5.

With GUCCCGUUGGCGUAAUGGUAACGCGUCUCCAUCCUAAGGAGAAGACUGCGGGUUCGAGUCCCGUACGGAACG [U3C C31A], the yeast fitness worked out at 0.845.

For GUUCCGUUGGUGUAAUGGUAAGGCGUCUCCCUCCUAAGGAGAAGACUGCGGGUUCGAGUCCCGUACGGACCG [C11U C22G A70C], the yeast fitness came to 0.669.

Consider GUUCCGUUGGCGUAAUGGUAACGCGUCUACCUCCUAAGGAGAAGACUGCGGGUUCGGGUCCCGUACGGAACG [C29A A57G], for which the yeast fitness came out at 0.646.

Consider GUUCCGUUGGCGUAACGGUAACGCGUCUCCCUCCUAAGGAGAAGACUGCGGGUUCGAGUCCUGUACGGAACG [U16C C62U], for which the yeast fitness was determined as 1.

For the variant GUUCAGCUGGCGUAAUGGUAACGCGUCUCCCUCCUAAGGAGAAGACUCCGGGUUCGAGUCCCGUACGGAACG [C5A U7C G48C], the yeast fitness is no more than 0.5.

On to GUUCCGUUGGCGUAAUCGUAACGCGUCUCCCUCCUAAGGAGAAGACUGCGGGUUCGAGUCGCGUAUGGAACG [G17C C61G C66U], for which the yeast fitness is no more than 0.5.

Regarding GUUGCAUUGGUGUAAUGGUAACGCGUCUCCCUCCUAAGGAGAAGACUGCGGGUUCGAGUCUCGUACGGAACG [C4G G6A C11U C61U], the yeast fitness was no more than 0.5.

For the variant GUUCGGUUGGCGUAAUGGUAACGCGUCUCCCUCCUAAGGAGAUGACUGCGGGUUCGAGUCCCGCACGGAACG [C5G A43U U64C], the yeast fitness stood at 0.703.

Regarding GUUCCGUUGGCGUGAUGGUAAUGCGUCUCCCUCUAAAGGAGAAGACUGCGGGUUAGAGUCCCGUACGGAACG [A14G C22U C34U U35A C55A], the yeast fitness is no more than 0.5.

Regarding GUUCCGUUGGCAUAAUGGUAACGCGUCUCCCUCCUAAGGAGAAGAUUGCGAGUUCGAGUCCCGUAUGGAACG [G12A C46U G51A C66U], the yeast fitness was determined as 0.615.

For GUUCCGUUGGAGUAAUGGUAACCCGUCUCCCUCCUAAGGAGCCGACUGCGGGUUCGAGUCCCGUACGGAACG [C11A G23C A42C A43C], the yeast fitness is no more than 0.5.

For GUUCCGUUGGUGUAAUGGUAACGCGUCUCCCUCCUAAGGAGAAGAUUGCGGGUUCGAGUCCCGUUCGGUACG [C11U C46U A65U A69U], the yeast fitness is 0.54.

Consider GUUGGGUUGGCGUAAUGGUAACGCGUCUCCAUCCCAAGGAGAAGAAUGCGGGUUCGAGUCCCGUACAGAACG [C4G C5G C31A U35C C46A G67A], for which the yeast fitness is no more than 0.5.

Take GUUCCGUUGGCGUAAUGGUAACGCGUUUCCUUCCUAAGGAGAAGACUGCGGCUUCGAGGCCCGUACGGAACG [C27U C31U G52C U59G]: the yeast fitness is no more than 0.5.

Turning to GUUCCGUUGGCGUAAUGGUAACGAGUCUCCUUCCUAAGGAGAAGACUGCGGGAUCGAGUCCCGUACGGAACG [C24A C31U U53A], the yeast fitness is 0.786.

With GUUCCGUUGGCGUAAUGGUAACGCGUCUCCCCGCUAAGGAGAAGACUGCGGGUUCGAGUCCCGUACCGAACG [U32C C33G G67C], the yeast fitness was no more than 0.5.

Regarding GUUCCGUUGGAGUAAUGGUAACGCGUCUCCCUCCUAAGGAGAAGACUGCGGGUUGGAGUCCCGUACGGAACG [C11A C55G], the yeast fitness is 0.535.

GUUCCGUUGGCGUAAUGGUAACGGGUCUCCCUCCUGAGGAGAAGACUGCGGGUUCGGGUCCCGUACGGAACG [C24G A36G A57G]: the yeast fitness came to 0.533.

For the variant GUUCGGUUGGCGUAUUGGUAACGCGUCCCCCUCCUAAGGAGAAGACUGCGGGUUCGAGUCCCGUACGGAACG [C5G A15U U28C], the yeast fitness is no more than 0.5.
